Source: ChEMBL document CHEMBL3259616, “New Ianthelliformisamine derivatives as antibiotic enhancers against resistant Gram-negative bacteria” (J Med Chem, 2014)
In brackets after ≈: the same amount, converted by molar mass. Activity calls are given as the source filed them. The calls are words filed in the database; no cut-off is given here.

Tests used:
Pseudomonas aeruginosa [1] = assay: Disruption of outermembrane in Pseudomonas aeruginosa PAO1 assessed as rate of nitrocefin hydrolysis at 500 uM spectrophotometrically; format: functional, organism-based
Method in brief: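 PAO1 grown in MH broth at 37 °C to OD600 0.5; then room temperature. Cells centrifuged and washed once in 20 mM potassium phosphate pH 7.2 with 1 mM MgCl2, then exposed to compound. Nitrocefin added to final 50 μg/mL as periplasmic β-lactamase substrate; hydrolysis followed as rising absorbance at 490 nm against untreated control.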

Klebsiella pneumoniae [2] = assay: Antibacterial activity against Klebsiella pneumoniae KPC2 ST258 assessed as inhibition of visible growth after 18 hrs incubation by standard broth dilution method; format: functional; settings: KPC2, 18 h
Method in brief: (§1)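 Broth microdilution per CA-SFM: inoculum 10^5 CFU in 200 μL Mueller–Hinton broth with 2-fold serial dilutions of compound; MIC = lowest concentration with no visible growth after 18 h at 37 °C. Independently repeated at least three times. Strains kept at −80 °C in 15% glycerol and grown routinely in MH broth at 37 °C.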

Pseudomonas aeruginosa [3] = assay: Disruption of outermembrane in Pseudomonas aeruginosa PAO1 assessed as ATP efflux at 2 to 200 uM by bioluminescence method; format: functional, organism-based
Method in brief: (§2)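 After 5 min an aliquot was vortexed, luciferin–luciferase added and luminescence read for 5 s. ATP quantified with an internal standard; maximal release set with 0.02% […].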

[4] = tested on: Pseudomonas aeruginosa PAO1; assay: Inhibition of multidrug resistance efflux pump in Pseudomonas aeruginosa PAO1 assessed as dose required to restore 2 ug/ml cefepime-induced inhibition of visible growth after 18 hrs by standard broth dilution method
Method in brief: (§3)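 Broth microdilution in MH broth, inoculum 10^5 CFU in 200 μL, 2-fold serial dilutions of derivative with fixed antibiotic (2 μg/mL). Lowest derivative concentration giving complete inhibition of visible growth after 18 h at 37 °C recorded. Antibiotics dissolved in DMSO. Independently repeated at least three times.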

Klebsiella pneumoniae [5] = assay: Inhibition of multidrug resistance efflux pump in Klebsiella pneumoniae KPC2 ST258 assessed as dose required to restore 2 ug/ml doxycycline-induced inhibition of visible growth after 18 hrs by standard broth dilution method
Method in brief: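 Broth microdilution in Mueller-Hinton broth, CA-SFM recommendations. Inoculum 10^5 CFU in 200 μL containing 2-fold serial dilutions of derivative plus doxycycline at 2 μg/mL, 37 °C for 18 h. Antibiotics dissolved in DMSO, up to 5% v/v. Repeated independently at least three times.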

[6] = Cytotoxicity against human fibroblasts assessed as decrease in cell viability after 24 hrs by WST-1 assay; format: cell-based; settings: Fibroblast
Method in brief: (§4)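 CHO-K1 (McCoy's 5A) and human fibroblasts (DMEM), both with 10% bovine calf serum, 2 mM glutamine, penicillin/streptomycin, 37 °C, 5% CO2. Seeded, left overnight, then exposed to various compound concentrations in triplicate for 24 h at 37 °C. Washed three times in PBS, 30 min in PBS with 10% WST-1, A450. Viability as % of medium-only control; IC50 by nonlinear regression.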

[7] = tested on: Pseudomonas aeruginosa PAO1; assay: Inhibition of multidrug resistance efflux pump in Pseudomonas aeruginosa PAO1 assessed as dose required to restore 2 ug/ml chloramphenicol-induced inhibition of visible growth after 18 hrs by standard broth dilution method; method in brief: as §3
Klebsiella aerogenes [8] = assay: Antibacterial activity against Enterobacter aerogenes EA289 assessed as inhibition of visible growth after 18 hrs incubation by standard broth dilution method; format: functional; settings: EA289, 18 h; method in brief: as §1
Pseudomonas aeruginosa [9] = assay: Disruption of outermembrane in Pseudomonas aeruginosa PAO1 assessed as ATP efflux at 2 mM by bioluminescence method; format: functional; method in brief: as §2
Pseudomonas aeruginosa [10] = assay: Disruption of outermembrane in Pseudomonas aeruginosa PAO1 assessed as ATP efflux at 2 to 200 uM by bioluminescence method in presence of 2 to 50 ug/ml doxycycline; format: functional, organism-based; method in brief: as §2
Staphylococcus aureus = assay: Antibacterial activity against Staphylococcus aureus DSM799 assessed as inhibition of visible growth after 18 hrs incubation by standard broth dilution method; format: functional; settings: DSM799, 18 h; method in brief: as §1
[11] = Cytotoxicity against CHOK1 cells assessed as decrease in cell viability after 24 hrs by WST-1 assay; format: cell-based; settings: Cricetulus griseus, CHO-K1, 24 h; method in brief: as §4
[12] = tested on: Pseudomonas aeruginosa PAO1; assay: Inhibition of multidrug resistance efflux pump in Pseudomonas aeruginosa PAO1 assessed as depolarization by spectrofluorometry
Method in brief: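 PAO1 grown 24 h at 37 °C in MH broth, washed twice in buffered 250 mM sucrose with 5 mM MgSO4. Loaded with 3 μM 3,3-diethylthiodicarbocyanine iodide for 1 h at 37 °C, then derivative added at various concentrations. Fluorescence read at 0–21 min intervals. Maximum taken as 3 μM dye alone in buffer.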

Pseudomonas aeruginosa [13] = assay: Antibacterial activity against Pseudomonas aeruginosa PAO1 assessed as inhibition of visible growth after 18 hrs incubation by standard broth dilution method; format: functional; settings: PAO1, 18 h; method in brief: as §1
[14] = tested on: Pseudomonas aeruginosa PAO1; assay: Inhibition of multidrug resistance efflux pump in Pseudomonas aeruginosa PAO1 assessed as dose required to restore 2 ug/ml doxycycline-induced inhibition of visible growth after 18 hrs by standard broth dilution method; method in brief: as §3
Klebsiella aerogenes [15] = assay: Inhibition of multidrug resistance efflux pump in Enterobacter aerogenes EA289 assessed as dose required to restore 2 ug/ml doxycycline-induced inhibition of visible growth after 18 hrs by standard broth dilution method; method in brief: as §3

SMILES	inhibition (Pseudomonas aeruginosa [1])	MIC (Klebsiella pneumoniae [2])	inhibition (Pseudomonas aeruginosa [3])	Activity [4]	Activity (Klebsiella pneumoniae [5])	IC50 [6]	Activity [7]	MIC (Klebsiella aerogenes [8])	Activity (Pseudomonas aeruginosa [9])	inhibition (Pseudomonas aeruginosa [10])	MIC (Staphylococcus aureus)	IC50 [11]	inhibition [12]	MIC (Pseudomonas aeruginosa [13])	Activity [14]	inhibition [14]	Activity (Klebsiella aerogenes [15])
COc1c(Br)cc(/C=C/C(=O)NCCCN(CCCN)CCCN)cc1Br	inactive	> 200 µM	inactive	0.4 µM	3.12 µM	345 µM	100 µM	> 200 µM	<16%	inactive	50 µM (≈ 25.3 µg/mL)	846 µM	Dose-dependent effect	100 µM (≈ 50.6 µg/mL)	3.12 µM	Dose-dependent effect	6.25 µM
COc1c(Br)cc(/C=C/C(=O)NCCCOCCCCOCCCN)cc1Br	–	> 200 µM	–	–	>100 µM	–	–	> 200 µM	–	–	> 200 µM	–	–	> 200 µM	> 100 µM	Dose-dependent effect	> 100 µM
COc1c(Br)cc(/C=C/C(=O)NCCCN(C)CCCN)cc1Br	–	> 200 µM	–	–	–	24 µM	–	> 200 µM	–	–	> 200 µM	174 µM	–	200 µM (≈ 92.6 µg/mL)	–	–	–
COc1c(Br)cc(/C=C/C(=O)NCCCN2CCOCC2)cc1Br	–	> 200 µM	–	–	>100 µM	–	–	> 200 µM	–	–	> 200 µM	–	–	> 200 µM	> 100 µM	Dose-dependent effect	> 100 µM
COc1c(Br)cc(/C=C/C(=O)NCCCNCCCCNCCCN)cc1Br [IANTHELLIFORMISAMINE A]	–	> 200 µM	–	–	>100 µM	–	–	> 200 µM	–	–	200 µM (≈ 104 µg/mL)	–	–	200 µM (≈ 104 µg/mL)	12.5 µM	Dose-dependent effect	> 100 µM
C[C@H]1c2cccc(O)c2C(=O)C2=C(O)[C@]3(O)C(=O)C(C(N)=O)=C(O)[C@@H](N(C)C)[C@@H]3[C@@H](O)[C@@H]21 [DOXYCYCLINE]	–	–	–	–	–	–	–	56 µM (≈ 24.9 µg/mL)	–	–	< 3 µM	–	–	112 µM (≈ 49.8 µg/mL)	–	–	–
COc1c(Br)cc(/C=C/C(=O)NCCCN)cc1Br	–	> 200 µM	–	–	100 µM	–	–	> 200 µM	–	–	> 200 µM	–	–	100 µM (≈ 39.2 µg/mL)	100 µM	Dose-dependent effect	> 100 µM
COc1c(Br)cc(/C=C/C(=O)NCCCN2CCN(CCCN)CC2)cc1Br	–	> 200 µM	–	–	>100 µM	–	–	> 200 µM	–	–	6.25 µM (≈ 3.24 µg/mL)	–	–	> 200 µM	–	–	> 100 µM
COc1c(Br)cc(/C=C/C(=O)NCCN)cc1Br	–	> 200 µM	–	–	50 µM	–	–	> 200 µM	–	–	> 200 µM	–	–	> 200 µM	> 100 µM	Dose-dependent effect	> 100 µM
